Compounds with a hit are over-represented: about 2.6% of the library has one in this group of screens.
SENP1 FRET inh – human SENP1 catalytic domain inhibitors, primary screen, biochemical, FRET, uHTS | Sentrin-specific protease 1 (Homo sapiens), Q9P0U3 | hit rate 0.21% among 360,000 | recombinant SENP1 catalytic domain, CyPet-SUMO1-YPet FRET cleavage | inhibition, % at 10 µM;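 active means inhibition at least 30% at 10 µM, raw YFP signal under a set limit, fluorescence ratio 0.5 to 1.5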;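 further: 0% = enzyme with DMSO and 100% = no enzyme wells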
Target sequence (Q9P0U3 419-644 limits assumed): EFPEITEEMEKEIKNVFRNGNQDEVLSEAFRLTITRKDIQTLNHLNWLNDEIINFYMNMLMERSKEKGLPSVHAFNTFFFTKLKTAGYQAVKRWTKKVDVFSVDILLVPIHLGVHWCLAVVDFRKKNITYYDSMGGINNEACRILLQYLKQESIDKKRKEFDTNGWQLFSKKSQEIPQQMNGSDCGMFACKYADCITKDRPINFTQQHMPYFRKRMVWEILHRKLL
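Material: hSENP1 catalytic domain, recombinant; medium: Tris pH 8 with BME, BSA, NP40 and catalase; compound: single concentration of 10 µM compound, 0.5% DMSO final; technique: FRET read of cyan and yellow fluorescence; timing: 50 min enzyme reaction, room temperature, light-protected; reagent: SFCypet-SUMO1-SFYpet substrate at 25 nM; control set: no-enzyme low, enzyme-DMSO high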
SENP8 block-1 – SENP8 protease inhibitors, primary screen, biochemical, luminescence; purified SENP8, Z-RLRGG-aminoluciferin cleavage; inhibition, % at 10 µM; hit rate 1.2% among 330,000; AID 2540, 2010; in the data active means inhibition above about 50%
UCH37 inh – inhibitors of human UCH37 deubiquitinase, primary screen, biochemical, Ub-AMC cleavage, fluorescence; Ubiquitin carboxyl-terminal hydrolase isozyme L5 (Homo sapiens), Q9Y5K5; purified proteasome/UCH37; inhibition, % (concentration not given with the values); hit rate 0.33% among 330,000;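 active means mean inhibition over replicate wells above about 20%, limit read from the data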;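 further: 0% = compound-free wells with enzyme and 100% = wells lacking proteasome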
Target sequence (Q9Y5K5 whole entry, looked up): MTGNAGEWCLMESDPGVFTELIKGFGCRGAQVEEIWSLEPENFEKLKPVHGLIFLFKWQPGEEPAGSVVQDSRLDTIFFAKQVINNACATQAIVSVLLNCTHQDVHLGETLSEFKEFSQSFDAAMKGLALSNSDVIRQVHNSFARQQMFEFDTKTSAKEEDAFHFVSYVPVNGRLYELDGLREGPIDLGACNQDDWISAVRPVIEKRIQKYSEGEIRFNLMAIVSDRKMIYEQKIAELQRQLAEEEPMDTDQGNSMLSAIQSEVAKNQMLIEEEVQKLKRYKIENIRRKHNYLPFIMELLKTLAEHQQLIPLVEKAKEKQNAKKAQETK
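system = Proteasome-associated human UCH37 deubiquitinase | amount = 0.15 nM proteasome as dispensed | medium = pH 7.4 Tris-HCl (50 mM) with ovalbumin, ATP-MgCl2, DTT | incubation = 30 min preincubation with enzyme, 25 min cleavage at room temperature | detection = AMC fluorescence 355/460 nm | read-out basis = percent inhibition | controls = no-proteasome and no-compound wells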
SENP6 inh – SENP6 protease inhibitors, primary screen, biochemical, luminescence, uHTS; hit rate 1.8% among 330,000; inhibition, % at 10 µM; Sentrin-specific protease 6 (Homo sapiens), Q9GZR1; Recombinant SENP6 catalytic domain, aminoluciferin luminescence; AID 2599, 2010;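 active means inhibition above about 50% at the single tested dose, limit read from the data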;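 further: plate controls were DMSO wells with enzyme for no effect and DMSO wells lacking enzyme for full effect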
SENP7 block – SENP7 protease inhibitors, primary screen, biochemical, luminescence, uHTS; inhibition, % at 5 µM; Sentrin-specific protease 7 (Homo sapiens), Q9BQF6; AID 434973, 2010; hit rate 1.5% among 330,000; recombinant SENP7, Z-RLRGG-aminoluciferin luminescence, 40 min;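 active means inhibition above about 50% at the single test dose, limit read from the data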;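 further: plate controls were DMSO with enzyme for no effect and no enzyme buffer wells for full effect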
SENP8 block-2 – human SENP8 protease inhibitors, primary screen, biochemical, fluorescence, Nedd8 protein substrate, uHTS; recombinant SENP8; inhibition, % at 20 µM; hit rate 0.64% among 360,000; in the data active means inhibition mostly above about 40%, no sharp cut-off; inactive means mostly below about 27%
SENP8 conf – SENP8 protease inhibitors, retest, confirmation, biochemical, luminescence, single concentration. shares compounds with SENP7 block. Recombinant SENP8, Z-RLRGG-aminoluciferin luminescence, 60 min. inhibition, % at 12.5 µM. hit rate 40% among 6,200. AID 488912, 2010;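 active means mean inhibition across replicates above about 50%, limit read from the data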
SENP6 conf – SENP6 protease inhibitors, confirmation, biochemical, luminescence, single concentration; shares compounds with SENP7 block; recombinant SENP6, Z-RLRGG-aminoluciferin luminescence; inhibition, % at 12.5 µM; hit rate 58% among 6,200
SENP7 conf – SENP7 protease inhibitors, retest, confirmation, biochemical, luminescence, single concentration. hit rate 69% among 6,200. inhibition, % at 12.5 µM. recombinant SENP7, Z-RLRGG-aminoluciferin luminescence, 40 min. shares compounds with SENP7 block
Casp3 select – caspase-3 protease inhibitors, confirmation, selectivity assay for SENP inhibitor project, biochemical, single concentration. hit rate 60% among 6,200. inhibition, % at 12.5 µM. shares compounds with SENP7 block. AID 488918, 2010. purified caspase-3, Z-DEVD-aminoluciferin luminescence, 60 min;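 active means mean inhibition above about 50%, limit read from the data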;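 further: plate controls were enzyme with DMSO for no effect and wells without caspase-3 for full effect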
SENP luc ctr – interferes with luciferase luminescence in SENP counter-screen. shares compounds with SENP7 block. Pre-incubated SENP8/Z-RLRGG-aminoluciferin, luciferase luminescence interference. inhibition, % at 12.5 µM. hit rate 39% among 6,200;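 active means mean inhibition above about 50% when retested at one dose, limit read from the data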;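 further: plate controls were DMSO wells with completed reaction for no effect and substrate without enzyme for full effect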
* = called active by the depositor.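 How the source made its calls, unless noted: active means mean inhibition above about 50% in the one-dose retest (limit read from the data); inactive means the rest.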

`COc1ccc(C=NNC(=O)CCn2c3ccccc3c3ccccc32)cc1O` gave UCH37 inh 2.
Screening Cc1ccc(NC(=O)Nc2cccs2)cc1 returned SENP1 FRET inh 3, SENP8 block-1 55*, UCH37 inh 5, SENP6 inh 64*, SENP7 block 26, SENP8 block-2 4, SENP8 conf 2, SENP6 conf 56*, SENP7 conf 87*, Casp3 select 65* and SENP luc ctr 9.
For CCC(=O)N(c1ccc(F)cc1)C1C=CS(=O)(=O)C1 (stereo not drawn) the results were SENP1 FRET inh 2, SENP8 block-1 -22, UCH37 inh 0, SENP6 inh 6, SENP7 block 95*, SENP8 block-2 8, SENP8 conf 4, SENP6 conf 4, SENP7 conf 0, Casp3 select 0 and SENP luc ctr -1.
Screening CCOC(=O)c1c(N=CC2=C(O)CCCC2=O)sc(C)c1C returned UCH37 inh 2.
Cn1c(COc2ccc(F)cc2)nc2ccccc21 was read as SENP1 FRET inh -1, SENP8 block-1 47, UCH37 inh 2, SENP6 inh 62*, SENP7 block 61*, SENP8 block-2 4, SENP8 conf 60*, SENP6 conf 58*, SENP7 conf 83*, Casp3 select 76* and SENP luc ctr 64*.
Screening Clc1ccccc1CONc1ncnc2nonc12 returned SENP1 FRET inh 2, SENP8 block-1 34, UCH37 inh 2, SENP6 inh 62*, SENP7 block 36, SENP8 block-2 21, SENP8 conf 39, SENP6 conf 33, SENP7 conf 71*, Casp3 select 53* and SENP luc ctr 61*.
For CCOc1ccc(/C(C)=N\NC(=O)Cc2ccccc2)cc1 the results were SENP1 FRET inh -1, SENP8 block-1 7, SENP6 inh 96*, SENP7 block -5, SENP8 block-2 29, SENP8 conf -2, SENP6 conf -11, SENP7 conf -6, Casp3 select -4 and SENP luc ctr -8.
`COc1cccc(NC(=O)Nc2ccc3c(c2)CCC3)c1` gave SENP1 FRET inh 0, SENP8 block-1 52*, UCH37 inh 1, SENP6 inh 58*, SENP7 block 67*, SENP8 block-2 4, SENP8 conf 1, SENP6 conf 14, SENP7 conf 83* and SENP luc ctr 31.
CCOC(=O)C=c1sc(=Cc2sccc2C)c(=O)n1CC(=O)NCc1ccc(C)cc1 was read as UCH37 inh -13.
Screening O=C(NC(=S)Nc1ccc(S(=O)(=O)Nc2nccs2)cc1)c1ccc(F)cc1 returned SENP1 FRET inh -2, SENP8 block-1 23, UCH37 inh 4, SENP6 inh 64*, SENP7 block 1, SENP8 block-2 11, SENP8 conf 36, SENP6 conf 33, SENP7 conf 66*, Casp3 select 45 and SENP luc ctr 52*.
For COc1ccc(C=NNC(=O)c2ccc(-c3ccccc3)cc2)cc1COC(C)=O the results were UCH37 inh -8.
Cc1ccc(S(=O)(=O)N2CCCC2C(=O)Nc2nccs2)cc1 (stereo not drawn) was read as SENP1 FRET inh 1, SENP8 block-1 -10, UCH37 inh 1, SENP6 inh -20, SENP7 block 2 and SENP8 block-2 17.
For CC(=O)Nc1ccc2nc(NC(=O)c3cccs3)sc2c1 the results were SENP1 FRET inh 0, SENP8 block-1 83*, UCH37 inh -27, SENP6 inh 93*, SENP7 block 92*, SENP8 block-2 -409, SENP8 conf 56*, SENP6 conf 87*, SENP7 conf 93*, Casp3 select 90* and SENP luc ctr 48.
Cn1c2ccccc2c(=O)c2cc(C#Cc3ccccn3)ccc21 was read as SENP1 FRET inh -28, SENP8 block-1 83*, UCH37 inh -183, SENP6 inh 88*, SENP7 block 82*, SENP8 block-2 -465, SENP8 conf 19, SENP6 conf 31, SENP7 conf 20, Casp3 select 50 and SENP luc ctr 8.
Screening CC(C)C(C(=O)O)N1C(=O)/C(=C/C=C/c2ccco2)SC1=S (stereo not drawn) returned SENP1 FRET inh 25, SENP8 block-1 8, UCH37 inh 5, SENP6 inh -115, SENP7 block -7 and SENP8 block-2 15.
`Cn1ccc(C(=O)Nc2ccc(Br)cc2Br)n1` gave SENP1 FRET inh -1, SENP8 block-1 38, UCH37 inh 6, SENP6 inh 66*, SENP7 block 39, SENP8 block-2 12, SENP8 conf 43, SENP6 conf 44, SENP7 conf 65*, Casp3 select 54* and SENP luc ctr 20.
`COc1ccc(-c2cc3nnc(-c4ccccc4)nc3s2)cc1` gave SENP1 FRET inh -27, SENP8 block-1 43, SENP6 inh -6, SENP7 block 4 and SENP8 block-2 -2.
Screening O=C(COc1ccc(Cl)cc1Cl)NN=Cc1ccc[nH]1 returned UCH37 inh 0.
For Nc1ccc2nc(-c3cccnc3)[nH]c2c1 the results were SENP1 FRET inh -2, SENP8 block-1 0, UCH37 inh 8, SENP6 inh 18, SENP7 block 9 and SENP8 block-2 -161.
Cc1ccc(C=NNC(=O)c2cccs2)o1 was read as UCH37 inh 12.

Source: PubChem BioAssay
